Active and inactive are the calls of the source. The rule behind the calls is not given here.
Key:
[1] = molecular target: GABA-A receptor; alpha-1/beta-2/gamma-2 (Homo sapiens) (UniProt P14867+P47870+P18507); experiment: Positive allosteric modulation of GABAA receptor alpha1beta2gamma2 (unknown origin) expressed in Xenopus laevis oocytes assessed as GABA-stimulated current amplitude at 1 to 10 uM incubated for 120 secs by electrophysiological method relative to control; assay type: cell-based
Outline: (§1)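 Two-electrode voltage clamp on Xenopus oocytes injected with subunit mRNA mixtures (α1β3 or α1β2γ2). Compounds at 1 and 10 μM, diluted into measurement buffer, co-applied with GABA at EC3-5, EC20, EC50 and EC80. Result taken as enhancement of the GABA-elicited current.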

[2] = molecular target: T1, Peroxisome proliferator-activated receptor gamma (Homo sapiens) (UniProt P37231); experiment: Transactivation of human full length PPARgamma expressed in HEK293 cells up to 3 uM after 18 hrs by luciferase reporter gene based luminescence assay; assay type: cell-based
T1 sequence (whole entry): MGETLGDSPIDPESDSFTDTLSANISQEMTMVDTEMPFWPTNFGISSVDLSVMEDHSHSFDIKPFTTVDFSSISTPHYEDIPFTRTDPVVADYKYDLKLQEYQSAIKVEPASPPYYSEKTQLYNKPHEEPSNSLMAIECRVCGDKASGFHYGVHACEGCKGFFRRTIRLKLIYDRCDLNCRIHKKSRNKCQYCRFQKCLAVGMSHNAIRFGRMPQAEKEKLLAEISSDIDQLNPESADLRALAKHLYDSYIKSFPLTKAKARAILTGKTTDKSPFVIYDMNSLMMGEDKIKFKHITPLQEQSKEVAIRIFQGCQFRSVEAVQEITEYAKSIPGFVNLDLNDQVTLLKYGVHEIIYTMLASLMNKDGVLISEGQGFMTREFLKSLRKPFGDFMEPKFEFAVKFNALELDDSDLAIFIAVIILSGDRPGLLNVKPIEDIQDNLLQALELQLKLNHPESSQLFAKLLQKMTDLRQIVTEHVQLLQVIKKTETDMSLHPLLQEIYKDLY
Outline: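 HEK293 cells transfected for 6 h with full-length human PPARγ, a PPRE-firefly luciferase reporter and pEGFP-N1 (internal control). Cells reseeded in serum-free DMEM, dosed at 0.1–30 μM in DMSO and incubated 18 h. Luciferase/EGFP ratio expressed as fold induction over 0.1% DMSO; pioglitazone 5 μM as positive control. EC50 from a variable-slope sigmoidal fit.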

[3] = molecular target: GABA-A receptor alpha-1/beta-3 (Homo sapiens) (UniProt P14867+P28472); experiment: Positive allosteric modulation of GABAA receptor alpha1beta3 (unknown origin) expressed in Xenopus laevis oocytes assessed as GABA-stimulated current amplitude at 1 to 10 uM up to 120 secs by electrophysiological method; assay type: cell-based; outline: as §1
Oocyte = experiment: Induction of current amplitude in Xenopus laevis oocytes after […] by electrophysiological method; assay type: functional, cell-based
HEK293 = experiment: Cytotoxicity against HEK293 cells assessed as decrease in cell viability at 10 uM after 24 hrs by resazurin based assay; conditions: human, hek293, 24 h
Outline: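 HEK293 cells seeded at 4 × 10^4 cells/well, grown overnight, then exposed to compound at 0.3, 1, 3, 10 and 30 μM for 24 h. Resazurin (10 μg/mL in PBS) added for 4 h at 37 °C. Resorufin fluorescence read at 535 nm excitation/590 nm emission as the viability measure.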

SMILES	fold change (FC) [1]	Activity [2]	Activity [3]	Activity (Oocyte)	Activity (HEK293)
C=C[C@H](O)C#CC#C[C@H](/C=C\CCCCCCC)OC(=O)/C=C/c1ccc(O)c(OC)c1	4	inactive	Active	Active	
C=C[C@H](O)C#CC#C[C@@H](O)/C=C\CCCCCCC		inactive			Toxic
C=C[C@H](O)C#CC#C[C@@H](/C=C\CCCCCCC)OC(=O)/C=C/c1ccc(O)c(OC)c1	4	inactive	Active	Active	
C=CC(O)C#CC#CC(/C=C\CCCCCCC)OC(=O)/C=C/c1ccc(O)c(OC)c1 (stereo not drawn)		inactive			Toxic
C=C[C@@H](O)C#CC#C[C@H](/C=C\CCCCCCC)OC(=O)/C=C/c1ccc(O)c(OC)c1	4		Active	Active	
CCC[C@@H](O)/C=C/C=C/C=C/C#CC#CCCCO [CICUTOXIN]		inactive			Toxic
C=C[C@@H](O)C#CC#C[C@@H](/C=C\CCCCCCC)OC(=O)/C=C/c1ccc(O)c(OC)c1	4	inactive	Active	Active	
CCC[C@@H](O)CC/C=C/C=C/C#CC#CCCCO [DIHYDROOENANTHOTOXIN]		inactive			Toxic
